From ChEMBL document CHEMBL4402581, “Monohydrazone Based G-Quadruplex Selective Ligands Induce DNA Damage and Genome Instability in Human Cancer Cells” (J Med Chem, 2020) come the findings set out here.

What is called pIC50 is the negative decadic logarithm of the IC50, by convention in mol/L.

For assay [1], the system named is Quadruplex DNA. Kind of assay: Effect on c-Kit2 G4 quadruplex DNA architecture at 10 mol.equiv by circular dichroism spectral analysis. The assay is classed as nucleic-acid assay. In a few lines:
(§1)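 CD spectra of 15 μM G4s or 30 μM hairpin in 20 mM K phosphate pH 7.0 with 5 mM KCl, after annealing. Recorded at 20 °C over 230–360 nm, three scans averaged, buffer baseline subtracted. Ligand was added at 10 mol equiv to the folded DNA from a 10 mM DMSO stock.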
For orientation: Circular dichroism is widely used to follow secondary structure.

The test system of assay [2] is U2OS. Kind of assay: Cytotoxicity against human U2OS cells assessed as reduction in cell viability incubated for 24 hrs followed by 48 hrs of recovery in drug-free medium by MTT assay. The assay is classed as functional, cell-based. In a few lines:
(§2)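 Cells grown in DMEM with 10% FBS and 1% glutamine at 37 °C, 5% CO2, and seeded 25 × 10^4 per well. Treatment began 24 h after seeding and lasted 1 or 24 h, followed by 48 h in drug-free medium. MTT was added for 1 h at 37 °C, then DMSO solubilization and absorbance at 595 nm. IC50 came from linear regression; two independent experiments, each in triplicate.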

For assay [3], the system named is Quadruplex DNA. As to the kind of experiment: Stabilization of human Tel23 G4 quadruplex DNA assessed as change in melting temperature at 10 mol.equiv by circular dichroism melting assay. It is filed as nucleic-acid assay. In a few lines: (§3)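 CD melting from 20 to 100 °C at 1 °C/min, monitored at 264 nm (c-Kit1, c-Kit2, c-Myc, Tel23-p), 287 nm (Tel23-h) or 280 nm (hairpin). Ligand was at 10 mol equiv with folded DNA (15 μM G4, 30 μM hairpin). ΔTm is Tm with ligand minus Tm without, from curve fits, averaged over triplicates.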

Assay [4] has as its system U2OS. Kind of assay: Cytotoxicity against human U2OS cells assessed as reduction in cell viability incubated for 1 hr followed by 48 hrs of recovery in drug free medium by MTT assay. It is filed as functional, cell-based. In a few lines:
as §2
For orientation: Formazan colour is commonly taken as a measure of viable cells.

Assay [5] has as its system U2OS. As to the kind of experiment: Induction of DNA:RNA hybrid formation in human U2OS cells assessed as increase in R loop formation at 10 uM incubated for 30 mins by S9.6 immunofluorescence microscopy. It is filed as functional, cell-based. In a few lines: (§4)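 U2OS cells were treated at 10 μM for 5–60 min, 24 h after seeding, then fixed in cold methanol and permeabilized with acetone. Stained with S9.6 antibody and anti-nucleolin. The nucleolar signal was subtracted from total nuclear S9.6 fluorescence, and values were normalized to the untreated mean; two biological replicates.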

Assay [6] relates to Quadruplex DNA. As to the kind of experiment: Stabilization of G4 quadruplex DNA in human U2OS cells assessed as increase in number of G4 foci at 10 uM incubated for 24 hrs by immunofluorescence microscopy. It is filed as cell-based.
Assay [7] deals with U2OS. Kind of assay: Induction of DNA:RNA hybrid formation in human U2OS cells assessed as increase in R loop formation at 10 uM incubated for 60 mins by S9.6 immunofluorescence microscopy. The assay is classed as functional, cell-based. In a few lines: as §4
Assay [8] can be described thus: Effect on hairpin-duplex DNA architecture at 10 mol.equiv by circular dichroism spectral analysis. In a few lines:
as §1

Assay [9] deals with Quadruplex DNA. As to the kind of experiment: Effect on c-Myc G4 quadruplex DNA architecture at 10 mol.equiv by circular dichroism spectral analysis. It is filed as nucleic-acid assay. In a few lines:
as §1

Assay [10] relates to HeLa. As to the kind of experiment: Cytotoxicity against human HeLa cells assessed as reduction in cell viability incubated for 1 hr followed by 48 hrs of recovery in drug free medium by MTT assay. The assay is classed as functional, cell-based. In a few lines: as §2
Assay [11] has as its system HeLa. Kind of assay: Cytotoxicity against human HeLa cells assessed as reduction in cell viability incubated for 24 hrs followed by 48 hrs of recovery in drug free medium by MTT assay. It is filed as functional, cell-based. In a few lines: as §2
Assay [12] concerns U2OS. Kind of assay: Induction of DNA damage in human U2OS cells assessed as increase in phosphorylated 53BPI foci colocalization with gammaH2AX foci at 10 uM incubated for 4 hrs by immunofluorescence microscopy. It is filed as functional, cell-based. In a few lines: (§5)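 U2OS cells were treated with 10 μM for 4 h, pre-extracted 3 min with CSK buffer containing 0.5% Triton X-100, and fixed in 2% paraformaldehyde. Co-stained 1 h for 53BP1 and γH2AX, with DAPI counterstain. Foci were counted per nucleus and normalized to the untreated mean, across three biological replicates.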

Assay [13] relates to Quadruplex DNA. Kind of assay: Stabilization of c-Kit2 G4 quadruplex DNA assessed as change in melting temperature at 10 mol.equiv by circular dichroism melting assay. It is filed as nucleic-acid assay. In a few lines:
as §3

Assay [14] has as its system Quadruplex DNA. As to the kind of experiment: Stabilization of c-Kit1 G4 quadruplex DNA assessed as change in melting temperature at 10 mol.equiv by circular dichroism melting assay. The assay is classed as nucleic-acid assay. In a few lines:
as §3

The test system of assay [15] is Quadruplex DNA. As to the kind of experiment: Stabilization of parallel Tel23 G4 quadruplex DNA assessed as change in melting temperature at 10 mol.equiv by circular dichroism melting assay. The assay is classed as nucleic-acid assay. In a few lines:
as §3

Assay [16] deals with Quadruplex DNA. Kind of assay: Stabilization of c-Myc G4 quadruplex DNA assessed as change in melting temperature at 10 mol.equiv by circular dichroism melting assay. The assay is classed as nucleic-acid assay. In a few lines:
as §3

Assay [17] relates to Quadruplex DNA. As to the kind of experiment: Effect on c-Kit1 G4 quadruplex DNA architecture at 10 mol.equiv by circular dichroism spectral analysis. It is filed as nucleic-acid assay. In a few lines:
as §1

In assay [18] the test system is Quadruplex DNA. As to the kind of experiment: Effect on parallel Tel23 G4 quadruplex DNA architecture at 10 mol.equiv by circular dichroism spectral analysis. The assay is classed as nucleic-acid assay. In a few lines: as §1
Assay [19] deals with Quadruplex DNA. Kind of assay: Effect on human Tel23 G4 quadruplex DNA architecture at 10 mol.equiv by circular dichroism spectral analysis. It is filed as nucleic-acid assay. In a few lines:
as §1

In assay [20] the test system is U2OS. Kind of assay: Induction of genome instability in human U2OS cells assessed as increase in micronuclei formation at 10 uM incubated for 24 hrs by immunofluorescence microscopy. It is filed as functional, cell-based. In a few lines: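 U2OS cells were treated for 24 h, fixed in 4% paraformaldehyde, permeabilized with 0.5% Triton X-100, and stained with DAPI. Micronuclei were counted per 100 cells.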

The subject of assay [21] is Quadruplex DNA. Kind of assay: Stabilization of G4 quadruplex DNA in human U2OS cells assessed as colocalization of TRF2/[…] foci at 10 uM incubated for 24 hrs by immunofluorescence microscopy (reference value: 18.4 +/- 2.81%). The assay is classed as cell-based.
In assay [22] the test system is U2OS. As to the kind of experiment: Induction of DNA damage in human U2OS cells assessed as increase in gammaH2AX phosphorylation at S139 at 10 uM incubated for 4 hrs by immunofluorescence microscopy. It is filed as functional, cell-based. In a few lines:
as §5

For assay [23], the system named is Quadruplex DNA. Kind of assay: Stabilization of G4 quadruplex DNA in human U2OS cells assessed as TRF2 foci per cell at 10 uM incubated for 24 hrs by immunofluorescence microscopy (reference value: 15.8 +/- 2.6%). It is filed as cell-based.
Assay [24] in a line: Stabilization of hairpin-duplex DNA assessed as change in melting temperature at 10 mol.equiv by circular dichroism melting assay. In a few lines: as §3

SMILES strings stand for the structures. pIC50: −log10 of the molar value. The source made the active and inactive calls. The rule behind the calls is not given here.

Turning to `N=C(N)N/N=C/c1c(-c2ccccc2)nc2nc(N)ccn12`, the outcome (in the assay on Quadruplex DNA [1]; in the assay on Quadruplex DNA [3]; in the assay on Quadruplex DNA [6]; in assay [8]; with Quadruplex DNA [9]; with Quadruplex DNA [13]) was inactive. Also, the result in the assay with Quadruplex DNA [14], with Quadruplex DNA [15], with Quadruplex DNA [16], in the assay with Quadruplex DNA [17], in the assay on Quadruplex DNA [18] and in the assay with Quadruplex DNA [19] was inactive. In addition, the outcome in assay [24] was inactive. For the same compound, the pIC50 was < 4.30 in the assay on U2OS [2], < 4.00 with U2OS [4], < 4.00 in the assay with HeLa [10] and < 4.30 with HeLa [11]. Moreover, the result with U2OS [5], in the assay with U2OS [7], with U2OS [12], in the assay with U2OS [20] and with U2OS [22] was Active. Moreover, the Activity in the assay on Quadruplex DNA [21] was 10.1%; in the assay on Quadruplex DNA [23] it was 15.3%.
